Assay results reported in ChEMBL document CHEMBL2086221, “Armeniaspiroles, a new class of antibacterials: Antibacterial activities and total synthesis of 5-chloro-Armeniaspirole A” (Bioorg Med Chem Lett, 2012).
≈ marks a conversion by molar mass, not a printed value. Calls of active or inactive are those of the source. The rule behind the calls is not given here.

Legend:
Staphylococcus aureus [1] = test: Antibacterial activity against methicillin-resistant Staphylococcus aureus ATCC 33592 infected in mouse assessed as host survival at 10 mg/kg/day, iv relative to control; format: functional
[2] = Chemical stability of the compound in PBS buffer up to 24 hrs at pH 7.4; format: physicochemical; details: pH 7.4, 24 h
[3] = Drug degradation in PBS buffer over 24 hrs in presence of GSH; format: physicochemical; details: PBS buffer with GSH; read-out: Drug degradation
Method in brief: (§1)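 Parent compound incubated in PBS buffer with 10 mM GSH or 10 mM i-BuNH2 for 24 h; read-out is the decrease in parent compound concentration over that period.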

Staphylococcus aureus [4] = test: Antibacterial activity against methicillin-resistant Staphylococcus aureus ATCC 33592 infected in mouse assessed as host survival at 3 mg/kg/day, iv relative to control; format: functional
Enterococcus faecium [5] = test: Antibacterial activity against vancomycin-resistant Enterococcus faecium DSM 17050 at >1 ug/mL after 48 hrs; format: functional, organism-based
Staphylococcus aureus [6] = test: Antibacterial activity against methicillin-resistant Staphylococcus aureus ATCC 33592 infected in mouse assessed as log reduction in bacteremia at 20 mg/kg/day, sc relative to control; format: functional; details: route subcutaneous
Method in brief: (§2)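 Mice with MRSA ATCC33592 septicemia were dosed sc at 20, 40 or 80 mg/kg/d in 5% ethanol/5% Solutol/Tris-NaCl buffer pH 9. Survival was scored in six animals per group, and log reduction of blood bacteremia in five animals per group. Results are given as mean ± sem against the vehicle-treated group (P < 0.05 or P < 0.001).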

Staphylococcus aureus [7] = test: Antibacterial activity against methicillin-resistant Staphylococcus aureus ATCC 33592 infected in mouse assessed as log reduction in bacteremia at 10 mg/kg/day, iv relative to control; format: functional
Escherichia coli [8] = test: Bacteriostatic activity against Escherichia coli ATCC 35218 expressing LacR by time kill study in presence of fetal calf serum; format: functional, organism-based
Pseudomonas aeruginosa [9] = test: Antibacterial activity against Pseudomonas aeruginosa ATCC 27853; format: functional
Streptococcus pneumoniae [10] = test: Antibacterial activity against penicillin-resistant Streptococcus pneumoniae DSM 11865 at >1 ug/mL after 48 hrs; format: functional, organism-based
Staphylococcus aureus [11] = test: Antibacterial activity against methicillin-resistant Staphylococcus aureus ATCC 33592 infected in mouse assessed as log reduction in bacteremia at 3 mg/kg/day, iv relative to control; format: functional
Enterococcus faecium [12] = test: Antibacterial activity against vancomycin-resistant Enterococcus faecium DSM 17050; format: functional; details: Enterococcus faecium, DSM 17050
Staphylococcus aureus [13] = test: Antibacterial activity against methicillin-resistant Staphylococcus aureus ATCC 33592 at >1 ug/mL after 48 hrs; format: functional, organism-based
Staphylococcus aureus [14] = test: Antibacterial activity against methicillin-resistant Staphylococcus aureus ATCC 33592 infected in mouse assessed as host survival at 40 mg/kg/day, sc relative to control; format: functional; details: ATCC 33592, sc, route subcutaneous; method in brief: as §2
[15] = Cmax in Swiss mouse at 7.5 mg/kg, iv; format: ADME, organism-based; design: dose 7.5 mg/kg, route intravenous; details: in vivo
Method in brief: (§3)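 Male Swiss mice dosed 7.5 mg/kg iv; plasma pharmacokinetics gave clearance, steady-state volume of distribution, Cmax and plasma half-life.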

Cytochrome P450 2D6 = Cytochrome P450 2D6 (Homo sapiens, UniProt P10635); test: Inhibition of CYP2D6; format: ADME
Staphylococcus aureus [16] = test: Antibacterial activity against methicillin-resistant Staphylococcus aureus ATCC 33592 infected in iv dosed mouse assessed as decrease in bacteremia; format: functional, organism-based
[17] = Volume of distribution at steady state in Swiss mouse at 7.5 mg/kg, iv; format: ADME, organism-based; design: dose 7.5 mg/kg, route intravenous; details: in vivo, read-out: Vdss; method in brief: as §3
Streptococcus pneumoniae [18] = test: Bacteriostatic activity against penicillin-resistant Streptococcus pneumoniae DSM 11865 by time kill study in presence of fetal calf serum; format: functional, organism-based
Staphylococcus aureus [19] = test: Antibacterial activity against methicillin-resistant Staphylococcus aureus ATCC 33592 infected in mouse assessed as log reduction in bacteremia at 15 mg/kg/day, iv relative to control; format: functional
Escherichia coli [20] = test: Antibacterial activity against Escherichia coli ATCC 35218 expressing LacR at >1 ug/mL after 48 hrs; format: functional, organism-based
Staphylococcus aureus [21] = test: Antibacterial activity against methicillin-resistant Staphylococcus aureus ATCC 33592 infected in mouse assessed as host survival at 15 mg/kg/day, iv relative to control; format: functional
hERG (KCNH2) = hERG (KCNH2) (Homo sapiens, UniProt Q12809); test: Inhibition of human ERG at 10 uM
Staphylococcus aureus [22] = test: Antibacterial activity against methicillin-resistant Staphylococcus aureus ATCC 33592 infected in mouse assessed as log reduction in bacteremia at 40 mg/kg/day, sc relative to control; format: functional; details: route subcutaneous; method in brief: as §2
Staphylococcus aureus [23] = test: Antibacterial activity against methicillin-resistant Staphylococcus aureus ATCC 33592 infected in mouse assessed as host survival at 80 mg/kg/day, sc relative to control; format: functional; details: ATCC 33592, sc, route subcutaneous; method in brief: as §2
Enterococcus faecium [24] = test: Bacteriostatic activity against vancomycin-resistant Enterococcus faecium DSM 17050 by time kill study in presence of fetal calf serum; format: functional, organism-based
Staphylococcus aureus [25] = test: Antibacterial activity against methicillin-resistant Staphylococcus aureus ATCC 33592 infected in iv dosed mouse assessed as increase in host survival; format: functional, organism-based
Staphylococcus aureus [26] = test: Antibacterial activity against methicillin-resistant Staphylococcus aureus ATCC 33592; format: functional; details: Staphylococcus aureus, ATCC 33592
Pseudomonas aeruginosa [27] = test: Antibacterial activity against Pseudomonas aeruginosa ATCC 27853 at >1 ug/mL after 48 hrs; format: functional, organism-based
[28] = Drug degradation in PBS buffer over 24 hrs in presence of i-BuNH2; format: physicochemical; details: PBS buffer with i-BuNH2; read-out: Drug degradation; method in brief: as §1
Streptococcus pneumoniae [29] = test: Antibacterial activity against penicillin-resistant Streptococcus pneumoniae DSM 11865; format: functional; details: Streptococcus pneumoniae, DSM 11865
Staphylococcus aureus [30] = test: Antibacterial activity against methicillin-resistant Staphylococcus aureus ATCC 33592 infected in mouse assessed as host survival at 20 mg/kg/day, sc relative to control; format: functional; details: ATCC 33592, sc, route subcutaneous; method in brief: as §2
[31] = Half life in Swiss mouse plasma at 7.5 mg/kg, iv; format: ADME, organism-based; design: dose 7.5 mg/kg, route intravenous; method in brief: as §3
Cytochrome P450 3A4 = Cytochrome P450 3A4 (Homo sapiens, UniProt P08684); test: Inhibition of CYP3A4; format: ADME
Staphylococcus aureus [32] = test: Antibacterial activity against methicillin-resistant Staphylococcus aureus ATCC 33592 infected in mouse assessed as log reduction in bacteremia at 80 mg/kg/day, sc relative to control; format: functional; details: route subcutaneous; method in brief: as §2
Escherichia coli [33] = test: Antibacterial activity against Escherichia coli ATCC 35218 expressing LacR; format: functional
Pseudomonas aeruginosa [34] = test: Bacteriostatic activity against Pseudomonas aeruginosa ATCC 27853 by time kill study in presence of fetal calf serum; format: functional, organism-based
[35] = Clearance in Swiss mouse at 7.5 mg/kg, iv; format: ADME, organism-based; design: dose 7.5 mg/kg, route intravenous; details: in vivo; method in brief: as §3
Staphylococcus aureus [36] = test: Bacteriostatic activity against methicillin-resistant Staphylococcus aureus ATCC 33592 by time kill study in presence of fetal calf serum; format: functional, organism-based
[37] = Solubility of the compound in PBS buffer at pH 7.4; format: physicochemical

Cytochrome P450 3A4, sequence (P08684 whole entry): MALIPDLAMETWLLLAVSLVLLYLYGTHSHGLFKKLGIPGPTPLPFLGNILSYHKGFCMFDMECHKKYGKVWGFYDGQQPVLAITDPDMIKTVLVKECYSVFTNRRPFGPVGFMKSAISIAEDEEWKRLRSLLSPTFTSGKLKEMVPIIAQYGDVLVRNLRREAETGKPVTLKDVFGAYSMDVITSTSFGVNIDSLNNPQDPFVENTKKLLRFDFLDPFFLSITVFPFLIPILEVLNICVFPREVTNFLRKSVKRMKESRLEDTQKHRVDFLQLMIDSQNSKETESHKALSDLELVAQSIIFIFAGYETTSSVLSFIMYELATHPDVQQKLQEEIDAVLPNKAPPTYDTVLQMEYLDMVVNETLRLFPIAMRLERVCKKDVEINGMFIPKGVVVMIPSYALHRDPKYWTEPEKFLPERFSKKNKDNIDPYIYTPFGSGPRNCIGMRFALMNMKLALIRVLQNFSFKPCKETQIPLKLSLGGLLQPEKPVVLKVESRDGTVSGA
hERG (KCNH2), sequence (Q12809 whole entry): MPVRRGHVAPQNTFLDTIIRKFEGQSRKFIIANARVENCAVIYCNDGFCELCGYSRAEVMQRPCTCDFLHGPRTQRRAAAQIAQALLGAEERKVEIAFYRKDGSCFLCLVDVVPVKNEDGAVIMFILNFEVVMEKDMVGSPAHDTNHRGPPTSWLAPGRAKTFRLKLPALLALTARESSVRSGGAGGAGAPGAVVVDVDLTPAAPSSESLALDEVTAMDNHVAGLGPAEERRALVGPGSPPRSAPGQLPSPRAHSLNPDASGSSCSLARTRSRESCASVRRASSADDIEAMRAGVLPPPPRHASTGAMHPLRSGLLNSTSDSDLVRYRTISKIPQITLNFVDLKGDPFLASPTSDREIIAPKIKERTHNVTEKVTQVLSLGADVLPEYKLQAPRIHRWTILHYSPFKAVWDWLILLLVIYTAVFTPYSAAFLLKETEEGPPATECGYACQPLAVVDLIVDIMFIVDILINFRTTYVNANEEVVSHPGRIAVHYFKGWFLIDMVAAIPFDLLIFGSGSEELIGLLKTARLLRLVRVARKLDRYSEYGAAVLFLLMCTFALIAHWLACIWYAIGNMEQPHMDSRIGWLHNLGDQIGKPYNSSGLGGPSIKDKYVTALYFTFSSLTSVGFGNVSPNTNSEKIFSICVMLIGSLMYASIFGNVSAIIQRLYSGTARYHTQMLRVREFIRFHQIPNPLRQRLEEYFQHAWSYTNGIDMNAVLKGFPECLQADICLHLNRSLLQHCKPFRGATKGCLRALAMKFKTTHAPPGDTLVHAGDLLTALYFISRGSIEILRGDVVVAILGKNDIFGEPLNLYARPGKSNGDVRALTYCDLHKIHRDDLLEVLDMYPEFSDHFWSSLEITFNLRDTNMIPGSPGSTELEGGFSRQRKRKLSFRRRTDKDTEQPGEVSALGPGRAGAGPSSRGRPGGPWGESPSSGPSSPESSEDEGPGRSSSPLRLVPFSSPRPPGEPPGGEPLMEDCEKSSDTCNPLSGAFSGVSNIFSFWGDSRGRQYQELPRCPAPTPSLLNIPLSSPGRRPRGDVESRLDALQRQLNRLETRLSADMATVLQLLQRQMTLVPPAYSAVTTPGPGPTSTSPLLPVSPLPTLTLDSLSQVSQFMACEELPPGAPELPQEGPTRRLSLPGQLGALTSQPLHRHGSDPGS
Cytochrome P450 2D6, sequence (P10635 whole entry): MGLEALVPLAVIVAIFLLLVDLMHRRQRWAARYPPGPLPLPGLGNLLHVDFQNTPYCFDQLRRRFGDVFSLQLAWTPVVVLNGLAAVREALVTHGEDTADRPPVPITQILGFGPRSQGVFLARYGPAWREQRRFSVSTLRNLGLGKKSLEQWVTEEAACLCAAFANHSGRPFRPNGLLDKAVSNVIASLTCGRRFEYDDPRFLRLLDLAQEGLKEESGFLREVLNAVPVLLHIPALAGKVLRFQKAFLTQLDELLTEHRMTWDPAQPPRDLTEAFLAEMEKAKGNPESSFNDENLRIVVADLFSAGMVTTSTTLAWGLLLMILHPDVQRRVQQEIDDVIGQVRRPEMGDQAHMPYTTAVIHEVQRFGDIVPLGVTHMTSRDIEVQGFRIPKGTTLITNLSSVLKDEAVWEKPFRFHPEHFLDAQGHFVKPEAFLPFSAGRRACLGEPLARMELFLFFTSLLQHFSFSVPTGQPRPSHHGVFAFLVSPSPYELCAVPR

CCCCCCc1c(O)ccc2c1O[C@]1(C2=O)C(Cl)=C(Cl)C(=O)N1C [ARMENIASPIROLE A]
survival at 10 mg/kg/day (Staphylococcus aureus [1]): 33% | Stability [2]: Stable | degraded at 24 h [3]: 30% | survival at 3 mg/kg/day (Staphylococcus aureus [4]): 0% | Activity (Enterococcus faecium [5]): Active | FC (Staphylococcus aureus [6]): 0.2 | FC (Staphylococcus aureus [7]): 0.9 | Activity (Escherichia coli [8]): inactive | IC80 (Pseudomonas aeruginosa [9]): > 30 µM | Activity (Streptococcus pneumoniae [10]): Active | FC (Staphylococcus aureus [11]): 0.05 | IC80 (Enterococcus faecium [12]): 8.2 µM | Activity (Staphylococcus aureus [13]): Active | survival at 40 mg/kg/day (Staphylococcus aureus [14]): 50% | Cmax [15]: 27400 ng/mL | IC50 (Cytochrome P450 2D6): > 10 µM | Activity (Staphylococcus aureus [16]): Dose-dependent effect | Vd [17]: 2.4 L/kg | Activity (Streptococcus pneumoniae [18]): inactive | FC (Staphylococcus aureus [19]): 2.8 | Activity (Escherichia coli [20]): Active | survival at 15 mg/kg/day (Staphylococcus aureus [21]): 67% | inhibition at 10 µM (hERG (KCNH2)): < 35% | FC (Staphylococcus aureus [22]): 0.8 | survival at 80 mg/kg/day (Staphylococcus aureus [23]): 50% | Activity (Enterococcus faecium [24]): inactive | Survival (Staphylococcus aureus [25]): Dose-dependent effect | IC80 (Staphylococcus aureus [26]): 0.125 µM | Activity (Pseudomonas aeruginosa [27]): Active | degraded at 24 h [28]: < 10% | IC80 (Streptococcus pneumoniae [29]): 2.3 µM | survival at 20 mg/kg/day (Staphylococcus aureus [30]): 0% | half-life [31]: 3 h | IC50 (Cytochrome P450 3A4): > 10 µM | FC (Staphylococcus aureus [32]): 1.7 | IC80 (Escherichia coli [33]): > 30 µM | Activity (Pseudomonas aeruginosa [34]): inactive | clearance [35]: 20 mL/min/kg | Activity (Staphylococcus aureus [36]): inactive | solubility [37]: 25 µg/mL (≈ 65.1 µM)
